Data as given in ChEMBL document CHEMBL5030529, “Rationally Modified Antimicrobial Peptides from the N-Terminal Domain of Human RNase 3 Show Exceptional Serum Stability” (J Med Chem, 2021).
Values after ≈ are worked out from the molar mass of the structure shown. Active and inactive are the calls of the source. The rule behind the calls is not given here. Square brackets hold non-standard residues; d marks the D form. Peptide text beside a SMILES is read from it. Orn = NCCC[C@H](N)C(=O)O

Legend:
Cell membrane [1] = assay: Induction of membrane depolarization in Escherichia coli at 0.4 uM incubated 20 to 30 mins under dark by Eclipse fluorescence spectrometry; format: subcellular; conditions: time 20-30 min
Outline: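 Exponential-phase E. coli (OD 0.2–0.4) was washed in 5 mM HEPES, 20 mM glucose, 100 mM KCl, pH 7.2, and resuspended to OD 0.05. DiSC3(5) was added at 0.4 μM final and equilibrated in the dark for 20–30 min to a stable baseline. Peptide was then added and dye release was followed by fluorescence at ex 625 nm / em 666 nm.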

Pseudomonas sp. = assay: Antimicrobial activity against Pseudomonas sp assessed as bacterial growth inhibition incubated in presence of serum for 24 hrs; format: functional
Outline: (§1)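 Broth microdilution in polypropylene plates in Mueller-Hinton medium, inoculum 5 × 10^5 CFU/mL, 37 °C for 24 h. […] MIC is the lowest peptide concentration with no growth. Values are the mean of three independent studies.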

[2] = Stability in human serum assessed as half life by LC-MS analysis; format: ADME, cell-free
Outline: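 1 mM peptide stocks in water were mixed 1:1 (v/v) with human serum. Aliquots were taken at set times and digestion was stopped by acetonitrile precipitation. Serum proteins were removed by centrifugation, and intact peptide and fragments in the supernatant were analysed by LC–MS. Half-life values are the mean of three independent studies.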

Acinetobacter baumannii [3] = assay: Antimicrobial activity against Acinetobacter baumannii assessed as bacterial growth inhibition incubated for 24 hrs
Salmonella enterica = assay: Antimicrobial activity against Salmonella enterica assessed as bacterial growth inhibition incubated in presence of serum for 24 hrs; format: functional; outline: as §1
[4] = Hemolytic activity in horse RBC assessed as hemolysis at 250 uM relative to control; format: ADME, tissue-based, Equus caballus; conditions: erythrocyte
Outline: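 Horse erythrocytes were diluted 10-fold in PBS and washed by three spins at 800g. They were incubated with peptides for 4 h at 37 °C, and supernatant absorbance was read at 540 nm. Percent hemolysis is relative to total lysis with 1% Triton X-100. Values are the mean of three independent studies.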

Cell membrane [5] = assay: Induction of membrane damage in Escherichia coli assessed as loss of membrane integrity by measuring blebs at 10 uM incubated for 2 hrs by Electron scanning microscopy; format: subcellular
Outline: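 E. coli was grown in LB at 37 °C to OD600 0.4 and exposed to 10 μM peptide for 2 h at room temperature. Cells were collected on 0.1 μm filters, fixed in 2.5% glutaraldehyde in cacodylate buffer pH 7.4 and post-fixed in 1% OsO4. Samples were dehydrated in ethanol, coated with gold–palladium and imaged at 15 kV.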

MRC5 = assay: Cytotoxicity against human MRC5 cells assessed as cell growth inhibition measured after 4 hrs by MTT assay; format: cell-based; conditions: MRC5, 4 h
Outline: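 MRC-5 fibroblasts were grown in MEMα with 10% FBS, seeded at 3 × 10^4 cells/well and left overnight to adhere. Cells were exposed to two-fold peptide serial dilutions for 4 h, then given medium with MTT at 0.4 mg/mL for 150 min. Formazan was dissolved in DMSO and read at 600 nm. Values are the mean of three independent studies.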

Escherichia coli [6] = assay: Antimicrobial activity against Escherichia coli assessed as bacterial growth inhibition incubated for 24 hrs
Shigella flexneri = assay: Antimicrobial activity against Shigella flexneri assessed as bacterial growth inhibition incubated in presence of serum for 24 hrs; format: functional; outline: as §1
[7] = Retention time of the compound by HPLC analysis; format: physicochemical
Outline: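 Analytical RP-HPLC on a C18 column (4.6 × 50 mm, 3 μm) with a linear gradient of 0–60% acetonitrile (0.036% TFA) into water (0.045% TFA) over 15 min. Flow was 1 mL/min with UV detection at 220 nm.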

Escherichia coli [8] = assay: Antimicrobial activity against clinical isolate Escherichia coli 116878 assessed as bacterial growth inhibition incubated in presence of serum for 24 hrs; format: functional; outline: as §1
Acinetobacter baumannii [9] = assay: Antimicrobial activity against clinical isolate Acinetobacter baumannii 3879 assessed as bacterial growth inhibition incubated in presence of serum for 24 hrs; format: functional; outline: as §1
Acinetobacter baumannii [10] = assay: Antimicrobial activity against clinical isolate Acinetobacter baumannii 3862 assessed as bacterial growth inhibition incubated in presence of serum for 24 hrs; format: functional; outline: as §1
Acinetobacter baumannii [11] = assay: Antimicrobial activity against clinical isolate Acinetobacter baumannii 3878 assessed as bacterial growth inhibition incubated in presence of serum for 24 hrs; format: functional; outline: as §1
Pseudomonas aeruginosa [12] = assay: Antimicrobial activity against clinical isolate Pseudomonas aeruginosa 827651 assessed as bacterial growth inhibition incubated in presence of serum for 24 hrs; format: functional; outline: as §1
Acinetobacter baumannii [13] = assay: Antimicrobial activity against clinical isolate Acinetobacter baumannii 3880 assessed as bacterial growth inhibition incubated in presence of serum for 24 hrs; format: functional; outline: as §1
Escherichia coli [14] = assay: Antimicrobial activity against clinical isolate Escherichia coli cf073 assessed as bacterial growth inhibition incubated in presence of serum for 24 hrs; format: functional; outline: as §1
Salmonella typhimurium [15] = assay: Antimicrobial activity against clinical isolate Salmonella typhimurium 365 assessed as bacterial growth inhibition incubated in presence of serum for 24 hrs; format: functional, Salmonella enterica subsp. enterica serovar Typhimurium; conditions: Salmonella enterica; outline: as §1
Salmonella typhimurium [16] = assay: Antimicrobial activity against clinical isolate Salmonella typhimurium 324 assessed as bacterial growth inhibition incubated in presence of serum for 24 hrs; format: functional, Salmonella enterica subsp. enterica serovar Typhimurium; conditions: Salmonella enterica; outline: as §1
Pseudomonas aeruginosa [17] = assay: Antimicrobial activity against clinical isolate Pseudomonas aeruginosa 827632 assessed as bacterial growth inhibition incubated in presence of serum for 24 hrs; format: functional; outline: as §1

Row | Activity (Cell membrane [1]) | MIC (Pseudomonas sp.) | half-life [2] | MIC (Acinetobacter baumannii [3]) | MIC (Salmonella enterica) | MIC (Escherichia coli [6]) | MIC (Shigella flexneri) | Retention_time [7] | Molecule | Activity [4] | Activity (Cell membrane [5]) | IC50 (MRC5) | further results
1 | Active | 6.25 µM | 29.1 min | 6.25 µM (≈ 21.9 µg/mL) | 25 µM | 6.25 µM (≈ 21.9 µg/mL) | 12.5 µM | 8.4 min | CC[C@H](C)[C@H](NC(=O)[C@H](C)NC(=O)[C@H](CCCN)NC(=O)[C@H](CCSC)NC(=O)[C@H](C)NC(=O)[C@@H](NC(=O)[C@@H](NC(=O)[C@H](CCCN)NC(=O)[C@@H]1CCCN1C(=O)[C@H](CO)NC(=O)[C@@H](NC(=O)[C@H](Cc1c[nH]cn1)NC(=O)[C@H](CCC(N)=O)NC(=O)[C@@H](NC(=O)[C@H](C)NC(=O)[C@H](Cc1ccccc1)NC(=O)[C@H](Cc1c[nH]c2ccccc12)NC(=O)[C@H](CCC(N)=O)NC(=O)[C@H](C)NC(=O)[C@H](CCCN)NC(=O)[C@@H](NC(=O)[C@H](Cc1ccccc1)NC(=O)[C@@H]1CCCN1C(=O)[C@@H](N)CCCN)[C@@H](C)O)[C@@H](C)CC)[C@@H](C)CC)[C@@H](C)O)[C@@H](C)CC)C(=O)N[C@@H](CC(N)=O)C(=O)N[C@@H](CC(N)=O)C(=O)N[C@@H](Cc1ccc(O)cc1)C(=O)N[C@@H](CCCN)C(=O)N[C@@H](Cc1c[nH]c2ccccc12)C(=O)N[C@@H](CCCN)C(=O)O | 10% | Active | 113 µM | –
2 | Active | 1.56 µM | 12.3 min | 1.56 µM | 12.5 µM | 1.56 µM | 3.13 µM | 8.9 min | H-RPFTRAQWFAIQHISPRTIAMRAINNYRWR-OH | 44% | Active | 23 µM | MIC (Escherichia coli [8]): 6.25 µM; MIC (Acinetobacter baumannii [9]): 1.56 µM; MIC (Acinetobacter baumannii [10]): 0.78 µM; MIC (Acinetobacter baumannii [11]): 1.56 µM; MIC (Pseudomonas aeruginosa [12]): 25 µM; MIC (Acinetobacter baumannii [13]): 1.56 µM; MIC (Escherichia coli [14]): 3.13 µM; MIC (Salmonella typhimurium [15]): 6.25 µM; MIC (Salmonella typhimurium [16]): 6.25 µM; MIC (Pseudomonas aeruginosa [17]): 12.5 µM
3 | – | 25 µM | > 480 min | > 100 µM | > 100 µM | 25 µM (≈ 82.4 µg/mL) | 50 µM | 10.8 min | CC[C@H](C)[C@H](NC(=O)[C@H](C)NC(=O)[C@H](CCCN)NC(=O)[C@H](CCSC)NC(=O)[C@H](C)NC(=O)[C@@H](NC(=O)[C@@H](NC(=O)[C@H](CCCN)NC(=O)[C@@H]1CCCN1C(=O)[C@H](CO)NC(=O)[C@@H](NC(=O)[C@H](Cc1c[nH]cn1)NC(=O)[C@H](CCC(N)=O)NC(=O)[C@@H](NC(=O)[C@H](C)NC(=O)[C@H](Cc1ccccc1)NC(=O)[C@H](Cc1c[nH]c2ccccc12)NC(=O)[C@H](CCC(N)=O)NC(=O)[C@H](C)NC(=O)[C@H](CCCN)NC(=O)[C@@H](NC(=O)[C@@H](N)Cc1ccccc1)[C@@H](C)O)[C@@H](C)CC)[C@@H](C)CC)[C@@H](C)O)[C@@H](C)CC)C(=O)N[C@@H](CC(N)=O)C(=O)N[C@@H](CC(N)=O)C(=O)N[C@@H](Cc1ccc(O)cc1)C(=O)N[C@@H](CCCN)C(=O)N[C@@H](Cc1c[nH]c2ccccc12)C(=O)N[C@@H](CCCN)C(=O)O (H-FT[Orn]AQWFAIQHISP[Orn]TIAM[Orn]AINNY[Orn]W[Orn]-OH) | 11% | – | > 300 µM | –
